These results are taken from ChEMBL document CHEMBL1149132, “Structure-activity study of the ORL1 antagonist Ac-Arg-D-Cha-Qaa-D-Arg-D-p-ClPhe-NH2” (J Med Chem, 2004).

Holding throughout (assay type): cell-based
Assay [1] has as its target Delta-type opioid receptor (Homo sapiens, UniProt P41143). The experiment in a line: Binding affinity against human opioid receptor delta 1 was determined using [3H]diprenorphine in vitro transfected to COS-1 cells. The method, boiled down: (§1)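 Competition binding with [3H]diprenorphine on membrane homogenates of COS-1 cells transiently transfected with human MOR or human DOR. Ki given as mean ± SEM from two or more separate experiments done in duplicate.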

For a further assay, the target named is Nociceptin receptor (Homo sapiens, UniProt P41146). The experiment in a line: Binding affinity against human opioid receptor like 1 (hORL) was determined using [leucyl-3H]nociceptin in vitro in CHO cells. The method, boiled down:
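Displacement of [leucyl-3H]nociceptin from membrane homogenates of CHO cells stably expressing recombinant human ORL1. Ki values are means ± SEM of two or more independent experiments, each in duplicate.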

Another assay has as its target Mu-type opioid receptor (Homo sapiens, UniProt P35372). The experiment in a line: Binding affinity against human Opioid receptor mu 1 (hMOR) was determined using [3H]diprenorphine in vitro transfected to COS-1 cells. In short, it runs like this: as §1
The target in assay [2] is Kappa-type opioid receptor (Homo sapiens, UniProt P41145). The experiment in a line: Binding affinity against human Opioid receptor kappa 1 (hKOR) was determined using [3H]diprenorphine in vitro in CHO cells. The method, boiled down: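 Competition binding with [3H]diprenorphine on membrane homogenates of CHO cells stably expressing recombinant human KOR. Ki reported as mean ± SEM of two or more separate experiments, each run in duplicate.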
Sequence of Kappa-type opioid receptor (P41145 whole entry): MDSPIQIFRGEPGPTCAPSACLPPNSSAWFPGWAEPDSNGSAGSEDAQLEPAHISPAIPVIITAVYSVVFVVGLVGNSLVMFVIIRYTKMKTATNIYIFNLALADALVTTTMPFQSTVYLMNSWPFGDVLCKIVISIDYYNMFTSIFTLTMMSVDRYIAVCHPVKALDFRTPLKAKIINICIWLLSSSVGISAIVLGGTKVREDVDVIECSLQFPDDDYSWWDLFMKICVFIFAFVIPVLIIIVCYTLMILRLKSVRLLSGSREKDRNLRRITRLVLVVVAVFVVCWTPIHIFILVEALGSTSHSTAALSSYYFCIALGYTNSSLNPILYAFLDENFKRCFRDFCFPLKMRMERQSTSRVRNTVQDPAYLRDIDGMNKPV

The term Ki denotes a dissociation constant, usually derived from enzyme kinetics or from competition with a known ligand. A lower Ki goes with a stronger hold on the target.

Each structure is given as a SMILES string.

Sequence of Nociceptin receptor (P41146 whole entry): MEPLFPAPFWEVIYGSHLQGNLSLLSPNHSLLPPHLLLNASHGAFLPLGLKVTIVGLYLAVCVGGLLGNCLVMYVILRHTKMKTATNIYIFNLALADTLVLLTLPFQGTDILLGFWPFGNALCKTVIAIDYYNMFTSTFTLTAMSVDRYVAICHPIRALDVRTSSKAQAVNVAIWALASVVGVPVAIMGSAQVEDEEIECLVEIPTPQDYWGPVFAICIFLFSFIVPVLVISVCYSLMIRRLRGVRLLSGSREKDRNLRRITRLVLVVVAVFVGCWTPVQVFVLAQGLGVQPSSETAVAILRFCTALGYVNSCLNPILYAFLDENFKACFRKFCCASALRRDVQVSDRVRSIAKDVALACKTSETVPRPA
Sequence of Mu-type opioid receptor (P35372 whole entry): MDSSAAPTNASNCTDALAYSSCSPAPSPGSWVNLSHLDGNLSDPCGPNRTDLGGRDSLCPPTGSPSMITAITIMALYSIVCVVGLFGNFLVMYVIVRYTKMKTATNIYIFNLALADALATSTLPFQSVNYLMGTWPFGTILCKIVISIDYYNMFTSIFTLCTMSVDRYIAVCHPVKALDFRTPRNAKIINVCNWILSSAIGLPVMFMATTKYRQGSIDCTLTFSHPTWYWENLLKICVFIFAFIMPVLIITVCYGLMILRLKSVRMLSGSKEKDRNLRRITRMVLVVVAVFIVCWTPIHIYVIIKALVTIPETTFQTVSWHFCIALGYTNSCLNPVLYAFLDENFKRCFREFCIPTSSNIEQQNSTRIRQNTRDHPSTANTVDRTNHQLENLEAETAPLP
Sequence of Delta-type opioid receptor (P41143 whole entry): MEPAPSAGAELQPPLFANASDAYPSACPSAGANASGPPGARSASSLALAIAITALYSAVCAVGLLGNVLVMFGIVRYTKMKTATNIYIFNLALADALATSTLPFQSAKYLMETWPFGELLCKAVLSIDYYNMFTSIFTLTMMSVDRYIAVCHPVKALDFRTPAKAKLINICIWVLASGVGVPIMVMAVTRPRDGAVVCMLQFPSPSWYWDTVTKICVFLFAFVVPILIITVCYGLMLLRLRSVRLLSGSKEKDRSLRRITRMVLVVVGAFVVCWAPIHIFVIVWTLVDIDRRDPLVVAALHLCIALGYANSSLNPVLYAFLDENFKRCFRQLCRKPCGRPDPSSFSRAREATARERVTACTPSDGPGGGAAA

Turning to `CC(=O)N[C@@H](CCCNC(N)=O)C(=O)N[C@H](CC1CCCCC1)C(=O)N[C@H]1CC[C@H]2CCC[C@@H](C(=O)N[C@H](CCCN=C(N)N)C(=O)N[C@H](Cc3ccc(Cl)cc3)C(N)=O)N2C1=O`, the inhibition constant Ki in assay [1] was above 5000 nM; at Nociceptin receptor it was 72 nM; at Mu-type opioid receptor, 2560 nM; in assay [2], 4270 nM.

In the case of `CC(=O)N[C@@H](CCCN=C(N)N)C(=O)N[C@H](CC1CCCCC1)C(=O)N[C@H]1CC[C@H]2CCC[C@@H](C(=O)N[C@H](CCCN=C(N)N)C(=O)N[C@H](Cc3ccc(Cl)cc3)C(N)=O)N2C1=O`, the Ki in assay [1] was above 5000 nM; on Nociceptin receptor it was 27 nM; on Mu-type opioid receptor, 90 nM; in assay [2] it was 105 nM.

With `CC(=O)N[C@@H](CCCN=C(N)N)C(=O)N[C@H](CC1CCCCC1)C(=O)N[C@H]1CC[C@H]2CCC[C@@H](C(=O)N[C@H](CCCNC(N)=O)C(=O)N[C@H](Cc3ccc(Cl)cc3)C(N)=O)N2C1=O`, the Ki (in assay [1]; at Nociceptin receptor; on Mu-type opioid receptor; in assay [2]) was above 5000 nM in each case.

Turning to `CC(=O)N[C@@H](CCCN=C(N)N)C(=O)N[C@H](CC1CCCCC1)C(=O)N[C@H]1CC[C@H]2CCC[C@@H](C(=O)N[C@H](CCCNC(N)=O)C(N)=O)N2C1=O`, the inhibition constant Ki (in assay [1]; on Nociceptin receptor; at Mu-type opioid receptor; in assay [2]) was above 5000 nM throughout.

In the case of `CC(=O)N[C@@H](CCCN=C(N)N)C(=O)N[C@H](CC1CCCCC1)C(=O)N[C@H]1CC[C@@H]2SC[C@@H](C(=O)N[C@H](CCCN=C(N)N)C(=O)NC(Cc3ccc(Cl)cc3)C(N)=O)N2C1=O` (stereo not given in full), the inhibition constant (Ki) was 222 nM in assay [1], 34 nM at Nociceptin receptor, 53 nM on Mu-type opioid receptor and 78 nM in assay [2].
